# High-throughput results as filed in PubChem BioAssay.
# Only some compounds are listed: those with a hit (about 1.9% of all), similar ones and a draw of the others.
# ASAP1 inh = ASAP1 ArfGAP inhibition; inhibition, % at 16.5 µM; ASAP1-stimulated ARF1 GTP hydrolysis, GDP FP detection; 360,000 compounds, 0.19% hits; Q9ULH1; in the data active means inhibition above about 25%;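 further: 0% = vehicle with enzyme and substrate and 100% = no enzyme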
# Target sequence (Q9ULH1 325-724 limits assumed): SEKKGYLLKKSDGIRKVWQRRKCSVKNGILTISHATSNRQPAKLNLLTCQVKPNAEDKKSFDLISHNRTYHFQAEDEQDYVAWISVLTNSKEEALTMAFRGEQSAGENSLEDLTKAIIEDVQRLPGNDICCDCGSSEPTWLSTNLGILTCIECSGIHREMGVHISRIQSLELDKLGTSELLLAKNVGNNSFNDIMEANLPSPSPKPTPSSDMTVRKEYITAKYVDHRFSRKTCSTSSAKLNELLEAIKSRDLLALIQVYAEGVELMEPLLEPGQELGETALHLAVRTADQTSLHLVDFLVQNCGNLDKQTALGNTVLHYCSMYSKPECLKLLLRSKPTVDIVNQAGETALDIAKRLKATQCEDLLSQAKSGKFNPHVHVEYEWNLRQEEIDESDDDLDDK
# PLC-beta3 inh = PLC-beta3 (human) inhibition, primary screen | Purified PLC-beta3, fluorogenic substrate, fluorescence | inhibition, % at 12.2 µM | 370,000 compounds, 0.18% hits; in the data active means inhibition above about 11%;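 further: 0% = median of compound wells on plate and 100% = full blocker control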
# PLC-gamma1 inh = PLC-gamma1 (human) inhibition, primary screen; inhibition, % at 12.2 µM; purified PLC-gamma1, fluorogenic substrate, fluorescence; 370,000 compounds, 0.84% hits; P19174; AID 720700; in the data active means inhibition above about 9.5%
# ARFGAP1 inhibitor = inhibits rat ARF GTPase activating protein 1 | Q62848 | Arfgap1-stimulated ARF1 GTP hydrolysis, GDP FP detection | inhibition, % at 16.5 µM | 360,000 compounds, 0.26% hits;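 active means inhibition above a per-plate limit, mean inhibition of low control wells plus 3 SD, cut at about 25% in these data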;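 further: 0% = DMSO wells with enzyme and 100% = wells lacking Arfgap1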
# Target sequence (Q62848 1-136 limits assumed): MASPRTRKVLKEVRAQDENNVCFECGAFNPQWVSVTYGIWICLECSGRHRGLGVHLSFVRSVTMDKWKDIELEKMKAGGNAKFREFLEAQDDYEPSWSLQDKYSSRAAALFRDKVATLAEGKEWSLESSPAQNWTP
#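 Replicates: Single well per compound | Assay system: Truncated rat Arfgap1 GAP domain | Control set: No-Arfgap1 wells (100%) versus DMSO full-reaction wells (0%) | Times: Enzyme reaction 120 min at 25 °C after 20 min preincubation | Reagent: Human ARF1(Δ1-17)-GTP substrate | Measured by: Tracer-displacement fluorescence polarization with EDTA stop, 620/688 nm | Measure: Percent inhibition of Arfgap1-stimulated GTP hydrolysis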
# HGIII-sPLA2 inh = Blocks human group III sPLA2 activity; Q9NZ20; QFRET BODIPY PC-A2 liposome hydrolysis, fluorescence; inhibition, % at 12.2 µM; 370,000 compounds, 0.56% hits; AID 743126;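 active means inhibition above mean plus 3 SD of compounds lying within the high and low control bounds, cut at about 19% in these data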;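 further: 0% = median of test compound wells and 100% = no enzyme DMSO wells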
# ARFGAP1 confirm = confirmation of rat ARFGAP1 inhibitors | shares compounds with ARFGAP1 inhibitor | ARFGAP1-stimulated ARF1 GTP hydrolysis, GDP tracer FP | AID 651608 | 890 compounds, 30% hits | inhibition, % at 16.5 µM;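 active means average inhibition over triplicates above the hit cutoff set in the earlier primary screen, cut at about 25% in these data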;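 further: 0% = Arfgap1 plus ARF1-GTP with DMSO and 100% = wells lacking Arfgap1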
# Active calls of the source: *; i = inactive; x = not tested or not shown.
SMILES,ASAP1 inh,PLC-beta3 inh,PLC-gamma1 inh,ARFGAP1 inhibitor,HGIII-sPLA2 inh,ARFGAP1 confirm
CC(=O)N1c2cc(S(=O)(=O)N3CCN(c4ccccc4F)CC3)c(Br)cc2CC1C (stereo not given),x,0,3,x,-9,x
C=CCNc1nc(NCc2ccc(N(C)C)cc2)c2sc(-c3ccccc3)cc2n1,8,-23,-16,46*,11,9
Cn1c(=O)cc(SCC(=O)NCCCN2CCN(c3ccc(F)cc3)CC2)c2ccccc21,1,1,2,38*,-5,8
CCN(c1ccc(C)c(C)c1)S(=O)(=O)c1ccc2c(c1)CCN2C(=O)CCC(=O)O,2,4,2,29*,10,-5
COCC#Cc1ccc(CC[C@H]2O[C@H]3CC[C@@H](CO)O[C@H]3C[C@H]2n2cc(C3CC3)nn2)cc1,x,4,0,x,-1,x
CC(C)(C)CC(C)(C)NC(=O)/C=C/C(=O)O,-16,-6,-3,25*,2,-2
O=C(/C=C/c1ccco1)Nc1ccc(N2CCCC2)cc1,12,-11,-12,26*,1,-1
CC1CCCN(C(=O)Cn2nnc(-c3cccnc3)n2)C1 (stereo not given),-6,0,3,26*,5,8
COc1ccc([N+](=O)[O-])cc1N1C(=O)c2cccnc2C1=O,3,-2,4,-2,1,x
COc1ccc(CN2C(C(=O)NCC(C)C)CSCCS2(=O)=O)cc1 (stereo not given),x,2,-1,x,4,x
CCCCN(CC)CCNC(=O)c1cc2c(=O)[nH]c3ccc(C)cc3c2s1,1,-376,-282,29*,-7,-4
O=C(OC1CCN(c2ncc(C(F)(F)F)cc2Cl)CC1)c1cccc(C(F)(F)F)c1,5,2,1,14,-1,x
Cc1c(C)c2ccc(OCC(=O)NCCc3c[nH]c4ccccc34)c(C)c2oc1=O,15,3,1,25*,-26,6
CCOc1ccc(-n2c(SCC(=O)c3ccccc3Cl)nnc2-c2ccncc2)cc1,x,0,3,x,-49,x
CCOc1ccc(-n2c(SCC(=O)Nc3ccc4cn[nH]c4c3)nnc2-c2ccncc2)cc1,x,4,2,x,-7,x
COc1ccc(-c2cc(C(=O)Nc3cccc(S(=O)(=O)NCc4ccco4)c3)c3ccccc3n2)cc1OC,19,i,-403,26*,-27,22
Cc1ccc(C2(C)NC(=O)N(CC(=O)NC(=O)NC(C)C)C2=O)cc1 (stereo not given),-12,-7,0,30*,3,-6
CN(c1ccc(OCC(=O)Nc2ccc3[nH]c(=O)[nH]c3c2)cc1)S(=O)(=O)c1ccc(Cl)cc1,9,1,1,30*,-7,-11
O=C(NCCc1ccccn1)c1ccc2c(c1)ncn2C1CCCCC1,x,1,1,x,0,x
COc1ccc(C(=O)Nc2cccc(-c3ccc(N4CCOCC4)nn3)c2)cc1OC,0,-20,-21,29*,7,14
CC12CCC(=O)N1C(C(=O)Nc1ccc(S(=O)(=O)N3CCCCC3)cc1)CS2 (stereo not given),9,-10,2,2,4,x
O=c1[nH]c2ccccc2nc1-c1c[nH]c2ccccc12,4,i,i,26*,-20,13
CCn1c(=O)n(CC(=O)N2CCC(C)CC2)c(=O)c2ccccc21,x,-2,-1,x,1,x
COc1ccc(S(=O)(=O)N2CCCCCC2)cc1N(C)S(=O)(=O)c1ccccc1,10,-1,7,26*,0,1
CCOC(=O)c1cccc(NC(=O)CN(C)S(=O)(=O)c2cc(OC)ccc2OC)c1,x,2,-2,x,-6,x
SMILES,ASAP1 inh,PLC-beta3 inh,PLC-gamma1 inh,ARFGAP1 inhibitor,HGIII-sPLA2 inh,ARFGAP1 confirm
CC1(C)Cc2ccccc2-c2nnc(SCC(=O)N3CCc4ccccc43)n21,22,3,4,27*,-4,24
Fc1ccc(-c2nnc(Cc3ccc(Cl)cc3)o2)cc1,1,-11,2,40*,2,-2
CCOC(=O)[C@]12CCCC=C1N(Cc1ccc(Cl)cc1Cl)C(=O)[C@H](CC(=O)N1CCC(c3ccccc3)CC1)C2,-3,1,2,-4,2,x
COc1ccc(CC(N)c2csc(NC(=O)Nc3cc(OC)ccc3OC)n2)cc1 (stereo not given),-3,-1,5,5,19,x
C=C(C)COc1ccc(-c2[nH]ncc2-c2ccc(OC)cc2)c(O)c1,-3,5,5,26*,-31,7
CC(NCc1ccco1)C(=O)N1CCN(c2ccc(F)cc2)CC1 (stereo not given),x,7,7,x,6,x
O=C(O)c1ccc2c(c1)C(=O)N(c1ccc(C(=O)OCC(=O)c3ccccc3)cc1)C2=O,3,-1,2,2,0,x
CCn1cc(SCC(=O)Nc2cc(C)on2)c2ccccc21,-9,0,-2,-3,2,x
COc1cc(C=NN=c2sc3ccccc3n2C)ccc1OCCO,8,-4,1,6,-17,x
O=S1(=O)c2ccc(Br)cc2OC[C@@H](Cc2ccccc2)N1Cc1cn(Cc2ccc(Cl)cc2)nn1,x,1,0,x,8,x
COc1ccc(N/N=C(/C#N)S(=O)(=O)c2nsc(C)c2C#N)cc1,-7,-37,-28,28*,3,1
CCOc1ccc(CNC(=O)Cn2nc(C)c3c(C)n(-c4ccc(C)cc4)nc3c2=O)cc1,6,-3,1,34*,-2,2
Cc1ccc(C(=O)Nc2ccc3c(c2)C(=O)NC3=O)cc1,13,-95,-75,25*,1,-3
CCNC(=O)NC(=O)C(C)Sc1nc2cc(C(=O)OC)ccc2c(=O)n1-c1ccccc1 (stereo not given),-1,2,-4,27*,12,6
O=C(CSc1nnc(-c2cccnc2)n1-c1ccc(Cl)cc1)c1ccc(F)cc1,x,-1,2,x,-36,x
Cc1ccc(NC(=O)C2C3/C=C\CCCCC32)cc1C (stereo not given),9,1,-1,44*,1,-3
Cc1ccc2nc(N3C(=O)C(O)=C(C(=O)c4ccc(C)o4)C3c3cccc(O)c3)sc2c1 (stereo not given),19,-92,-65,34*,-20,52*
CCCCCn1c(=O)[nH]c2cc(C(=O)N3CCN(C(=O)OCC)CC3)ccc2c1=O,-6,-8,-4,25*,-5,5
NS(=O)(=O)c1ccc(CCNC(=O)[C@@H]2CCCN2S(=O)(=O)c2ccccc2F)cc1,-3,4,4,0,0,x
O=C(NCc1cccnc1)c1ccccc1-c1ccccc1,-2,-1,-4,6,1,x
CC(C)(C)NC(=O)CN1CCN(C(=O)CCl)CC1,-1,-4,3,25*,3,-1
O=C(N[C@H](C(=O)N1CCC[C@H]1C(=O)NCCc1ccccc1Cl)c1ccccc1)c1cccs1,-7,3,5,11,-6,x
